# RAM network inh: inhibitors of the yeast RAM network, primary screen, dse1pr::URA3 reporter, 5-FOA selection; S. cerevisiae dse1pr::URA3 reporter, 5-FOA growth OD615, 2 d; analog-sensitive cbk1-as2 kinase mutant strain; inhibition, % at 50 µM; actives 1.8% (n = 190,000);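 active = inhibition above a set limit, 3 SD over mean compound inhibition, cut at about 8.4% in these data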;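 note: 0% = DMSO-only wells with no growth and 100% = 10 µM 1-NA-PP1 full growth; inhibition rescues growth on 5-FOA so higher OD means more RAM inhibition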
# Measles CPE: compounds protecting cells from measles virus cytopathic effect, primary screen, measles RdRp inhibitor project, single point, MLSMR library, absorbance; Measles virus-infected cells, CPE protection; protection (pct of control), % at 4 µM; actives 1.5% (n = 140,000); in the data active = protection mostly above about 24%, no sharp cut-off; inactive = mostly below about 26%
# Phagocytosis inh: inhibitors of macrophage phagocytosis, primary screen, imaging, J774A.1 cells, IgG beads | J774A.1 macrophage IgG-bead phagocytosis | inhibition, % at 5 µM | actives 0.07% (n = 110,000) | AID 1029, 2008;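 active = inhibition above the mean of the plate negative controls plus 5 SD, cut at about 13% in these data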;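 note: phagocytic index as fraction of beads internalized from green versus red external bead signal; plate controls were DMSO negative control for no effect and cytochalasin-D positive control for full effect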
# Yeast life ext: compounds extending yeast replicative lifespan, primary screen, S. cerevisiae, OD615 | actives 0.68% (n = 130,000) | AID 775, 2007 | S. cerevisiae growth with nicotinamide; deaD strain in restrictive glucose medium | inhibition of the nicotinamide effect, % at 10 µM;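 active = inhibition above a set limit, placed 3 SD over the median of all compounds, cut at about 26% in these data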;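 note: 0% = nicotinamide-treated wells and 100% = cells grown without nicotinamide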
#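 Assay system: engineered S. cerevisiae DeaD replicative-lifespan strain, galactose-grown log-phase cells; medium: restrictive CSMM-D dextrose medium; also added: nicotinamide, 1.5 mM, co-present with compound; schedule: 48 h compound exposure at 30 °C, humidified; detection: absorbance at 615 nm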
# BB579 growth dn: growth inhibitors of yeast BB579 in restrictive medium, primary screen, yeast lifespan-shortening project, S. cerevisiae; OD615, 48 h; inhibition, % at 10 µM; actives 0.51% (n = 140,000); AID 804, 2007;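 active = inhibition above a set limit, 3 SD over the mean compound inhibition, cut at about 44% in these data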
#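 System: Saccharomyces cerevisiae DeaD strain BB579, replicative lifespan model yeast. Buffer or medium: restrictive glucose-based CSMM-D medium. Doses: one dose, 10 µM compound with 0.25% DMSO. Timing: 4 h preincubation and 48 h exposure at 30 °C. Detection: turbidity as optical density at 615 nm. Benchmarks: amphotericin B 10 µg/mL, positive.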
# The depositor's hits bear a star; . = not tested or not shown. In the library only some 3.6% were active in any assay of this set; here they are far more common.
SMILES,RAM network inh,Measles CPE,Phagocytosis inh,Yeast life ext,BB579 growth dn
COc1ccc(CNC(=O)c2ccc(C(C)(C)C)cc2)cc1,2.0,.,.,.,.
Cc1ccc(-n2c(O)c(/C=N/n3cnnc3)c3ccccc3c2=O)cc1,-0.7,0.3,-1.2,-20.6,-32.4
O=S1(=O)CCC(NC(=S)N2CCCCC2)C1 (stereo not given),-1.1,2.8,0.6,6.1,1.1
O=c1c2ccccc2nc2c3ccccc3c3nncn3n12,2.1,2.4,-1.3,-13.2,82.3*
CCOCCCNC(=S)NCCNc1nc2ccc(C)cc2cc1C#N,3.6,54.9*,-6.5,0.6,-11.8
CCc1nn(-c2ccccc2)c(=S)c2ccccc12,1.8,.,.,.,.
Cc1cc([N+](=O)[O-])nn1CCCC(=O)Nc1cc(Oc2ccc(F)cc2)cc([N+](=O)[O-])c1,8.9*,4.1,1.3,7.0,-37.0
O=C(NCc1ccncc1)c1cc(C(=O)C2CC2)c[nH]1,0.5,.,.,.,.
Cc1cc(C)c(NC(=O)c2ccc(CN3CCc4ccccc4C3)cc2)c(C)c1,1.7,1.5,-0.3,-6.1,-26.5
CCOC(=O)CS(=O)(=O)c1nc(-c2ccc(F)cc2)cc(C(F)(F)F)n1,-1.1,-2.4,-1.3,67.3*,-44.1
O=[N+]([O-])c1cc(Cl)c2cccnc2c1O,0.1,.,.,.,.
O=C(Nc1ccccc1)c1cccc(S(=O)(=O)Oc2ccc([N+](=O)[O-])cc2)c1,10.1*,13.7,-3.4,-4.6,-22.9
c1ccc(NC2=Nc3cccc4cccc2c34)cc1,3.6,.,.,.,.
CCOC(=O)c1cccc(Nc2nc(-c3cccnc3)nc3ccccc23)c1,0.3,28.7*,0.9,-15.2,-17.9
N#Cc1c(-c2ccco2)cc(C2CC2)nc1SCC(=O)c1ccccc1,8.7*,3.5,1.5,-9.5,-28.7
CN(CC(=O)O)S(=O)(=O)c1cc(Cl)ccc1Cl,0.4,4.9,0.1,-11.3,-11.2
CN1C(=O)c2ccccc2N(C)C1c1ccc2c(c1)OCO2 (stereo not given),0.5,16.8,2.2,-17.3,-37.2
O=C(NCCCc1nc2ccccc2[nH]1)c1ccc(F)cc1,0.3,.,.,.,.
O=C(Cc1ccc(NS(=O)(=O)c2ccc(F)cc2)cc1)NCc1ccccc1,1.0,7.7,-0.8,-5.2,-14.2
O=C(O)COc1ccc(NC(=O)c2cccs2)cc1,0.9,48.4*,.,.,-23.6
CCOCCCNC(=O)CN1C(=O)/C(=C\c2ccc(C)cc2)Sc2ccccc21,8.0,3.5,-2.3,3.0,-37.9
CC(O)C(=O)N/N=C/c1ccccc1C(=O)O (stereo not given),3.1,.,.,.,.
Oc1c(CN2CCCCC2)cc(Br)c2cccnc12,-1.0,3.5,.,-19.7,98.5*
CCNS(=O)(=O)c1ccc(NS(=O)(=O)c2cc(C)ccc2C)cc1,0.2,14.6,-1.7,-2.3,-26.3
COc1ccc(C(C)C)cc1S(=O)(=O)N1CCN(c2ccccc2)CC1,10.6*,.,.,.,.
SMILES,RAM network inh,Measles CPE,Phagocytosis inh,Yeast life ext,BB579 growth dn
CCOC(=O)c1cc2sccc2n1CCCN1C(=O)c2ccccc2C1=O,9.0*,9.7,-0.4,-1.5,-36.3
O=c1[nH]c2ccccc2n1CCC1CCCCC1,-1.7,9.8,3.4,4.1,-30.2
COc1ccc(CNC(=O)COC(=O)c2ccco2)cc1,-1.0,.,.,.,.
O=c1oc2ccccc2c2c1ncn2-c1ccccc1,0.4,2.3,0.2,-5.1,-13.7
CC1CCc2c(sc3ncnc(SCC(=O)N4CCN(C(=O)c5ccco5)CC4)c23)C1 (stereo not given),.,.,1.0,.,.
COc1ccccc1OCCOc1ccc(C(=O)c2ccccc2)cc1,10.0*,19.5,-0.7,-5.8,-11.0
CC1CCN(c2ccc(N3C(=O)C4CCCCC4C3=O)cc2[N+](=O)[O-])CC1 (stereo not given),3.7,48.5*,-5.1,3.1,-38.6
COc1cccc(N/C(SC)=C(/C#N)C(=O)NCc2cccs2)c1,6.5,.,.,.,.
